Test results taken from ChEMBL document CHEMBL4339252, “Prenylated Stilbenoids Affect Inflammation by Inhibiting the NF-κB/AP-1 Signaling Pathway and Cyclooxygenases and Lipoxygenase” (J Nat Prod, 2019).
Calls of active or inactive are those of the source. The calls are words filed in the database; no cut-off is given here.

Tests used:
THP-1 [1] = test: Antiinflammatory activity in PMA-differentiated human THP1 cells assessed as inhibition of TNFalpha production at 1 uM pre-incubated for 1 hr before LPS-stimulation for 24 hrs by ELISA; format: functional, cell-based
Procedure, shortened: (§1)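 THP-1 monocytes grown in RPMI 1640 with 10% FBS and antibiotics at 37 °C, plated at 5 × 10^5 cells/well and differentiated to macrophages with phorbol myristate acetate. Pretreated 1 h with compound in DMSO, or DMSO vehicle. Then stimulated with E. coli 0111:B4 LPS (1 μg/mL); unstimulated controls got no LPS. Medium collected after 24 h, cytokine measured by ELISA. Triplicates, three or more independent experiments, means ± SE.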

THP-1 [2] = test: Cytotoxicity against human THP1 cells assessed as reduction in cell viability incubated for 24 hrs by WST1 dye based assay; conditions: THP-1, 24 h
Procedure, shortened: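 Undifferentiated THP-1 cells moved to serum-free medium at 5 × 10^5 cells/well. After 2 h, compounds in DMSO added at 0.125−20 μM and incubated 24 h. Viability read with WST-1 reagent. IC50 taken from four-parameter logistic fits of at least five-point curves, serial measurements in triplicate, means ± SE.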

Homo sapiens = species: Homo sapiens; test: Inhibition of LPS-stimulation dependent TLR4-induced NF-kappaB/AP-1 signaling cascade in human THP1-XBlue-MD2-CD14 cells at 1 uM pre-incubated for 1 hr before LPS-stimulation for 24 hrs by spectrophotometry
Procedure, shortened: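 THP-1-XBlue-MD2-CD14 reporter cells (5 × 10^5/well) pretreated 1 h with compound in DMSO, then stimulated with LPS (1 μg/mL) for 24 h. NF-κB/AP-1 activity read with Quanti-Blue reagent as OD at 655 nm and expressed against vehicle (100%). Five independent experiments in triplicate, means ± SE.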

[3] = Selectivity index, ratio of IC50 for inhibition of ram seminal vesicle COX1 to IC50 for inhibition of human recombinant COX2
[4] = target: T1, Polyunsaturated fatty acid 5-lipoxygenase (Homo sapiens, UniProt P09917); test: Inhibition of human recombinant 5-LOX assessed as reduction in leukotriene B4 synthesis using arachidonic acid substrate by ELISA
T1 sequence (P09917 whole entry): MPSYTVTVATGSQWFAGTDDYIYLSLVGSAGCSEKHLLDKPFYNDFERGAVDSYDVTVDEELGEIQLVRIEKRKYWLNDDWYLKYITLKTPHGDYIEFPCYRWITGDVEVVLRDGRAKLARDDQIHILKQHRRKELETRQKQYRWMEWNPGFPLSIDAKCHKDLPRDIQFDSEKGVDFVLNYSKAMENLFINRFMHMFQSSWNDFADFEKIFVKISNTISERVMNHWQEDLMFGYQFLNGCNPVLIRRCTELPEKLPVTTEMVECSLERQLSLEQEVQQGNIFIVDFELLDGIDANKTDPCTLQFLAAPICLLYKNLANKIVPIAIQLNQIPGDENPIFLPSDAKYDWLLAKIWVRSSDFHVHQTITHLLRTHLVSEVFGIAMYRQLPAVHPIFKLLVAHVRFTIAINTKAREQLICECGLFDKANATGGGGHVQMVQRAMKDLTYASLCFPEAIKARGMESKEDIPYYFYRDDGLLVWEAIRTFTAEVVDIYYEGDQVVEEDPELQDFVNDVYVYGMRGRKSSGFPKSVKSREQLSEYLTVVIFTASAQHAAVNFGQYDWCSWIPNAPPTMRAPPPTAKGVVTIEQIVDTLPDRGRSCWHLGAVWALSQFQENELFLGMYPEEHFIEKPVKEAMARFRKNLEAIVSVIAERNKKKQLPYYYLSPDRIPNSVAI

[5] = target: T2, Prostaglandin G/H synthase 1 (Ovis aries, UniProt P05979); test: Inhibition of ram seminal vesicle COX1 assessed as reduction in PGE2 production using arachidonic acid substrate by ELISA
T2 sequence (P05979 whole entry): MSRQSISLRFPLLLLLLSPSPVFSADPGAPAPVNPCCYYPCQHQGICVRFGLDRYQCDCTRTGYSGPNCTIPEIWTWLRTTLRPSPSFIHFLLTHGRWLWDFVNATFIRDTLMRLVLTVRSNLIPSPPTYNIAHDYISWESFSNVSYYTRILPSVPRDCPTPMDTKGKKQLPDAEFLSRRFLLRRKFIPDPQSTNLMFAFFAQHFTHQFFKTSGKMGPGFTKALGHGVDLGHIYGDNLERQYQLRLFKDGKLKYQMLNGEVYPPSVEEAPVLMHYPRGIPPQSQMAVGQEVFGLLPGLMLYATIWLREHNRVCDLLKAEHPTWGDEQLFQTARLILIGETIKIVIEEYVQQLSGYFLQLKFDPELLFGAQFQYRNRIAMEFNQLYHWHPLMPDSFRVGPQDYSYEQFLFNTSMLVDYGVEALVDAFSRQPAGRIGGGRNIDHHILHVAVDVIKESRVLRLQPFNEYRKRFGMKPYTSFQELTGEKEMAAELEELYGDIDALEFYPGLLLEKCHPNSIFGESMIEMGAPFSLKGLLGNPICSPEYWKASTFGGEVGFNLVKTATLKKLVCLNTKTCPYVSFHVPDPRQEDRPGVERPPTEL

[6] = target: T3, Prostaglandin G/H synthase 2 (Homo sapiens, UniProt P35354); test: Inhibition of human recombinant COX2 assessed as reduction in PGE2 production using arachidonic acid substrate by ELISA
T3 sequence (P35354 whole entry): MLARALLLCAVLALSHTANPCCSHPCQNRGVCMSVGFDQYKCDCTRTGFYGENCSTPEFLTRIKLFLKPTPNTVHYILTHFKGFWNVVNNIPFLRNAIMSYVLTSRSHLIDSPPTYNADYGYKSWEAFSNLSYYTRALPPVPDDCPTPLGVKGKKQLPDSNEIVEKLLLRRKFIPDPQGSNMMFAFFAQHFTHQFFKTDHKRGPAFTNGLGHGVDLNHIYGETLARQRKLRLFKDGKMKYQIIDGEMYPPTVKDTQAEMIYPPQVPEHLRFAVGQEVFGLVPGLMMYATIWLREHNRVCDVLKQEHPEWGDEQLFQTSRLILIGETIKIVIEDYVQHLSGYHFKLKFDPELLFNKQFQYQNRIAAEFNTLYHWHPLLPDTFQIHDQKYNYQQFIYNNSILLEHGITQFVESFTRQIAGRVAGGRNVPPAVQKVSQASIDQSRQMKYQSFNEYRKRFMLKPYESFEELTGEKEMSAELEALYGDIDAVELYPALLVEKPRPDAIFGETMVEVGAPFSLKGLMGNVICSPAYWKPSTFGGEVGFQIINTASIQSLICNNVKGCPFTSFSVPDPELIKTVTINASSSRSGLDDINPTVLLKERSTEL

THP-1 [7] = test: Antiinflammatory activity in PMA-differentiated human THP1 cells assessed as inhibition of IL-1beta production at 1 uM pre-incubated for 1 hr before LPS-stimulation for 24 hrs by ELISA; format: functional, cell-based; procedure, shortened: as §1
THP-1 [8] = test: Induction of TNFalpha production in PMA-differentiated human THP1 cells at 1 uM pre-incubated for 1 hr before LPS-stimulation for 24 hrs by ELISA; format: cell-based; conditions: thp-1, 24 h; procedure, shortened: as §1
THP-1 [9] = test: Induction of IL-1beta production in PMA-differentiated human THP1 cells at 1 uM pre-incubated for 1 hr before LPS-stimulation for 24 hrs by ELISA; format: cell-based; conditions: thp-1, 24 h; procedure, shortened: as §1
THP-1 [10] = test: Antiinflammatory activity in PMA-differentiated human THP1 cells assessed as inhibition of TNFalpha production at 0.1 uM pre-incubated for 1 hr before LPS-stimulation for 24 hrs by ELISA; format: functional, cell-based; procedure, shortened: as §1
THP-1 [11] = test: Induction of IL-1beta production in PMA-differentiated human THP1 cells at 0.1 uM pre-incubated for 1 hr before LPS-stimulation for 24 hrs by ELISA; format: cell-based; conditions: thp-1, 24 h; procedure, shortened: as §1
[12] = target: T4, NF-kappa-B inhibitor alpha (Homo sapiens) (UniProt P25963); test: Inhibition of IkappaBalpha degradation in LPS-stimulated human THP1-XBlue-MD2-CD14 cells at 1 uM pre-incubated for 1 hr before LPS-stimulation for 30 mins by Western blot analysis
T4 sequence (whole entry): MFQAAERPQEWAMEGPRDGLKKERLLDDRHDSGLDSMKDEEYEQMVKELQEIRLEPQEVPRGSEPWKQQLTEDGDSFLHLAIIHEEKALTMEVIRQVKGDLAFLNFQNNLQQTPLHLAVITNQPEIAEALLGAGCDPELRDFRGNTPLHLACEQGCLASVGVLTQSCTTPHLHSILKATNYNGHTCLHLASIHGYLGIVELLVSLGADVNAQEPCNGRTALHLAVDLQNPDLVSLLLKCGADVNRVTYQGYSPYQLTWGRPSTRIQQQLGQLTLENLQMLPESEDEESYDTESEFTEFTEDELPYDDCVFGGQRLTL
Procedure, shortened: (§2)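 THP-1-XBlue-MD2-CD14 cells pretreated with compound (1 μM), then LPS (1 μg/mL) added 1 h later. Lysates taken 30 min after LPS. 9 μg protein run on 12% PAGE, blotted to PVDF, blocked in 5% BSA. Probed for IκB-α, total and phospho p38, ERK1/2 and JNK, with β-actin as reference. ECL chemiluminescence; three independent experiments.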

[13] = target: Mitogen-activated protein kinase; ERK1/ERK2 (Homo sapiens) (UniProt P27361+P28482); test: Inhibition of ERK1/2 phosphorylation in LPS-stimulated human THP1-XBlue-MD2-CD14 cells at 1 uM pre-incubated for 1 hr before LPS-stimulation for 30 mins by Western blot analysis; procedure, shortened: as §2
Mitogen-activated protein kinase; ERK1/ERK2 (Homo sapiens), sequence (P27361 whole entry, looked up): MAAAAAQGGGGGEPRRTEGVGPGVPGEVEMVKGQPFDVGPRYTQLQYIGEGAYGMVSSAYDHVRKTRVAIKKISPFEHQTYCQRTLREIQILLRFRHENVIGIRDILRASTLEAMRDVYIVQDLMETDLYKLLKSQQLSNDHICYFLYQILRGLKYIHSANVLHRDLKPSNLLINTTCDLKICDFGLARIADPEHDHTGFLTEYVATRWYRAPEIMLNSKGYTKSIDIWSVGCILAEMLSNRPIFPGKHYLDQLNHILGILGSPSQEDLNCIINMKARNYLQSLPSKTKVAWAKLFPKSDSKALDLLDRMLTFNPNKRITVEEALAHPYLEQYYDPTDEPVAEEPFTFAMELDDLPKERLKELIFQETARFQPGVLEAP
Mitogen-activated protein kinase; ERK1/ERK2 (Homo sapiens), sequence (P28482 whole entry, looked up): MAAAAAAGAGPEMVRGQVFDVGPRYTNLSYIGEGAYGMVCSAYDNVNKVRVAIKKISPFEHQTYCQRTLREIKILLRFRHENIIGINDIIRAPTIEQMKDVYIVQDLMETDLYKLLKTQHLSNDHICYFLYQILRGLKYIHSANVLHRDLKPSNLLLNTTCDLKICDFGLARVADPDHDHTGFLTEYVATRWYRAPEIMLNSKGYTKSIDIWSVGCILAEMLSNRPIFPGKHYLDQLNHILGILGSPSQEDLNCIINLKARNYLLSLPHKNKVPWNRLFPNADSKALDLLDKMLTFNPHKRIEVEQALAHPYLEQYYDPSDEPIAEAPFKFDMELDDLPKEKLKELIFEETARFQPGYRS

[14] = target: MAP kinase p38 (Homo sapiens) (UniProt O15264+Q15759+Q16539+P53778); test: Inhibition of p38 phosphorylation in LPS-stimulated human THP1-XBlue-MD2-CD14 cells at 1 uM pre-incubated for 1 hr before LPS-stimulation for 30 mins by Western blot analysis; procedure, shortened: as §2
[15] = target: c-Jun N-terminal kinase, JNK (Homo sapiens) (UniProt P45983+P53779+P45984); test: Inhibition of JNK phosphorylation in LPS-stimulated human THP1-XBlue-MD2-CD14 cells at 1 uM pre-incubated for 1 hr before LPS-stimulation for 30 mins by Western blot analysis; procedure, shortened: as §2

| SMILES | inhibition (Homo sapiens) | Ratio IC50 [3] | IC50 ([4]; read-out: IC50) [µM] | IC50 [5] [µM] | IC50 [6] [µM] | inhibition (THP-1 [1]) | IC50 (THP-1 [2]) [µM] | inhibition (THP-1 [7]) | other results |
| --- | --- | --- | --- | --- | --- | --- | --- | --- | --- |
| CC(C)=CCc1c(O)cc2c(c1/C=C\c1ccc(O)cc1)CCC(C)(C)O2 | – | – | – | – | – | Active | 4.9 | – | – |
| C=CC(C)(C)c1cc(/C=C/c2cc(OC)cc(OC)c2)ccc1OC | Active | – | – | – | – | Active | > 10 | inactive | – |
| COc1cc(/C=C/c2ccc(OC)c(CC=C(C)C)c2)cc(OC)c1 | – | – | – | – | – | Active | > 10 | Active | – |
| C[C@]12C=CC(=O)C=C1CC[C@@H]1[C@@H]2C(=O)C[C@@]2(C)[C@H]1CC[C@]2(O)C(=O)CO | Active | – | – | – | – | – | – | – | – |
| CC(C)=CCc1c(O)cc(/C=C/c2ccc(O)cc2O)cc1O | – | – | – | – | – | inactive | > 10 | – | Activity (THP-1 [8]): Toxic; Activity (THP-1 [9]): Toxic |
| COc1cc(/C=C\c2ccc(OC)c(CC=C(C)C)c2)cc(OC)c1 | Active | – | – | – | – | Active | > 10 | Active | – |
| COc1ccc(/C=C/c2c(CC=C(C)C)c(O)cc3c2CC(O)C(C)(C)O3)cc1 (stereo not given) | – | – | – | – | – | inactive | 1.8 | – | inhibition (THP-1 [10]): Active; Activity (THP-1 [11]): Toxic |

More lines, main results first:

| inhibition (Homo sapiens) | Ratio IC50 [3] | IC50 ([4]; read-out: IC50) [µM] | IC50 [5] [µM] | IC50 [6] [µM] | SMILES | inhibition (THP-1 [1]) | IC50 (THP-1 [2]) [µM] | inhibition (THP-1 [7]) | other results |
| --- | --- | --- | --- | --- | --- | --- | --- | --- | --- |
| Active | 0.07 | 0.9 | 0.4 | 5.7 | CC(C)=CCc1c(O)cc(O)c(CC=C(C)C)c1/C=C/c1ccc(O)cc1 | Active | 12.8 | Active | – |
| – | 0.06 | 0.9 | 0.9 | 14.7 | COc1ccc(/C=C/c2c(CC=C(C)C)c(O)cc(O)c2CC=C(C)C)cc1O | Active | 3.9 | – | – |
| – | 0.36 | – | 12.6 | 35.5 | COc1ccc(/C=C/c2c(CC=C(C)C)c(O)cc3c2CCC(C)(C)O3)cc1O | Active | 3.3 | – | IC50 [4]: Not Active |
| Active | 0.17 | 1.1 | 0.8 | 4.7 | COc1ccc(/C=C/c2c(CC=C(C)C)c(O)cc(O)c2CC=C(C)C)cc1 | Active | 2.7 | – | – |
| Active | – | 2.4 | 13.3 | > 20 | CC1(C)C=Cc2c(O)cc(/C=C/c3ccc(O)cc3)cc2O1 [ARAHYPIN-5] | Active | > 10 | inactive | inhibition [12]: Active; inhibition [13]: inactive; inhibition [14]: inactive; inhibition [15]: inactive |
